The values below come from ChEMBL document CHEMBL4392833, “Thiazolyl-pyrazole derivatives as potential antimycobacterial agents” (Bioorg Med Chem Lett, 2019).

Assay [1] has as its system Mycobacterium tuberculosis variant bovis. In words: Antitubercular activity against dormant stage of Mycobacterium bovis BCG ATCC 35743 assessed as growth inhibition at 30 ug/ml after 12 days by nitrate reductase assay relative to control. The assay is classed as functional. The conditions noted are these: BCG str. ATCC 35743, 288 h.
Assay [2] shares this test system. Put plainly: Antitubercular activity against dormant stage of Mycobacterium bovis BCG ATCC 35743 assessed as growth inhibition at 10 ug/ml after 12 days by nitrate reductase assay relative to control. Particulars: BCG str. ATCC 35743, 288 h. The assay is classed as functional.
For assay [3] the test system is unchanged. In words: Antitubercular activity against dormant stage of Mycobacterium bovis BCG ATCC 35743 assessed as growth inhibition at 3 ug/ml after 12 days by nitrate reductase assay relative to control. The class given is functional. Particulars: BCG str. ATCC 35743, 288 h.
Assay [4] shares this test system. Put plainly: Antitubercular activity against dormant stage of Mycobacterium bovis BCG ATCC 35743 by two fold dilution technique. The class given is functional. The conditions noted are these: BCG str. ATCC 35743. The gist of the method:
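MIC against dormant-stage bacilli, read out by XTT reduction menadione assay (XRMA), with rifampicin MIC determined the same way as reference.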

For assay [5] the test system is unchanged. Put plainly: Antitubercular activity against dormant stage of Mycobacterium bovis BCG ATCC 35743 after 12 days by nitrate reductase assay. The assay is classed as functional, organism-based. The conditions noted are these: BCG str. ATCC 35743, 288 h.
For assay [6] the test system is unchanged. In words: Potency index, ratio of rifampicin MIC to test compound MIC for dormant stage of Mycobacterium bovis BCG ATCC 35743. The class given is functional, BCG str. ATCC 35743.

With `Cc1nc(C)c(-c2nn(-c3ccc(F)cc3)cc2/C=C/C(=O)c2c(O)cc(C)c(Cl)c2C)s1`, the inhibition at 30 µg/mL in assay [1] was 9.91%. Also, the inhibition at 10 µg/mL in assay [2] was determined as 4.19%. Further, in assay [3], the inhibition at 3 µg/mL was determined as 8.39%. Also, in assay [4], the MIC90 was above 30 µg/mL. This compound yielded an IC50 in assay [5] above 30 µg/mL.
With `Cc1nc(C)c(-c2nn(-c3ccc(F)cc3)cc2/C=C/C(=O)c2cc(Cl)ccc2O)s1`, the inhibition at 30 µg/mL in assay [1] is 19.6%. For the same compound, the inhibition at 10 µg/mL in assay [2] was determined as 5.45%. Besides, the inhibition at 3 µg/mL in assay [3] came to 5.71%. The compound also yielded an MIC90 in assay [4] above 30 µg/mL. The IC50 in assay [5] is above 30 µg/mL.
With `Cc1nc(C)c(-c2nn(-c3ccc(F)cc3)cc2/C=C/C(=O)c2cc(Br)ccc2O)s1`, the inhibition at 30 µg/mL in assay [1] came out at 19.2%. In assay [2], the inhibition at 10 µg/mL came out at 16.4%. Also, the inhibition at 3 µg/mL in assay [3] came out at 5.7%. This compound displayed an MIC90 in assay [4] above 30 µg/mL. This compound also yielded a half-maximal inhibitory concentration (IC50) in assay [5] above 30 µg/mL.
`Cc1ccc(O)c(C(=O)/C=C/c2cn(-c3ccc(F)cc3)nc2-c2sc(C)nc2C)c1`: in assay [1], the inhibition at 30 µg/mL was 96.9%. Besides, the inhibition at 10 µg/mL in assay [2] was found to be 85.2%. Moreover, in assay [3], the inhibition at 3 µg/mL turned out to be 60.9%. Further, the MIC90 in assay [4] was found to be 16.2 µM. Further, the IC50 in assay [5] came to 1.59 µM.
Regarding `Cc1ccc(O)c(C2=NNC(c3cn(-c4ccc(F)cc4)nc3-c3sc(C)nc3C)C2)c1` (stereo not drawn), the inhibition at 30 µg/mL in assay [1] came out at 97.5%. For the same compound, the inhibition at 10 µg/mL in assay [2] stood at 82.7%. Also, the inhibition at 3 µg/mL in assay [3] stood at 33%. This compound also came in with an MIC90 in assay [4] of 63.1 µM. The same compound came in with an IC50 in assay [5] of 46.4 µM.
Turning to `Cc1nc(C)c(-c2nn(-c3ccc(F)cc3)cc2C2CC(c3cc(Br)ccc3O)=NN2)s1` (stereo not drawn), in assay [1], the inhibition at 30 µg/mL amounted to 99.5%. The inhibition at 10 µg/mL in assay [2] was determined as 98.7%. The inhibition at 3 µg/mL in assay [3] came out at 96.2%. Also, the MIC90 in assay [4] worked out at 0.39 µM. In assay [6], the Ratio is given as 4. This compound had an IC50 in assay [5] of 5.79 µM.
`Cc1nc(C)c(-c2nn(-c3ccc(F)cc3)cc2C2CC(c3c(O)cc(C)c(Cl)c3C)=NN2)s1` (stereo not drawn): in assay [1], the inhibition at 30 µg/mL is 98.4%. Further, the inhibition at 10 µg/mL in assay [2] was 98%. The inhibition at 3 µg/mL in assay [3] was 89%. For the same compound, in assay [4], the MIC90 was found to be 4.55 µM. The compound further displayed a 50% inhibitory concentration (IC50) in assay [5] of 5.04 µM.
In the same order, the values of `Cc1ccc2oc(-c3cn(-c4ccc(F)cc4)nc3-c3sc(C)nc3C)cc(=O)c2c1` are 95.6%, 96.6%, 97.6%, 1.18 µM and 5.89 µM.
In the case of `Cc1nc(C)c(-c2nn(-c3ccc(F)cc3)cc2-c2cc(=O)c3cc(Cl)c(C)cc3o2)s1`, the inhibition at 30 µg/mL in assay [1] was found to be 98.2%. Also, the inhibition at 10 µg/mL in assay [2] came out at 98.9%. In addition, in assay [3], the inhibition at 3 µg/mL was found to be 99.7%. In assay [4], this compound had an MIC90 of 2.85 µM. In assay [5], this compound gave a half-inhibitory concentration (IC50) of 3.69 µM.
The like results for `Cc1nc(C)c(-c2nn(-c3ccc(F)cc3)cc2/C=C/C(=O)c2cc(Cl)cc(Cl)c2O)s1` were, in that order, 29.8%, 10.1%, 8.72%, above 30 µg/mL and above 30 µg/mL.
Regarding `Cc1nc(C)c(-c2nn(-c3ccc(F)cc3)cc2C2CC(c3cc(Cl)ccc3O)=NN2)s1` (stereo not drawn), the inhibition at 30 µg/mL in assay [1] turned out to be 99.7%. Moreover, in assay [2], the inhibition at 10 µg/mL turned out to be 99.7%. In addition, in assay [3], the inhibition at 3 µg/mL came out at 99.2%. This compound also showed an MIC90 in assay [4] of 1.54 µM. This compound also returned an IC50 in assay [5] of 2.48 µM.
Consider `Cc1nc(C)c(-c2nn(-c3ccc(F)cc3)cc2/C=C/C(=O)c2cc(Cl)c(C)cc2O)s1`, for which the inhibition at 30 µg/mL in assay [1] was determined as 97.2%. Also, the inhibition at 10 µg/mL in assay [2] was found to be 52.8%. Moreover, the inhibition at 3 µg/mL in assay [3] was found to be 8.47%. In assay [4], the MIC90 came to 6.85 µM. Moreover, in assay [5], 0.79 µM corresponded to half-maximal inhibition (IC50).
In the same order, the values of `Cc1nc(C)c(-c2nn(-c3ccc(F)cc3)cc2C2CC(c3cc(Cl)c(C)cc3O)=NN2)s1` (stereo not drawn) are 98.5%, 89.7%, 69.6%, 4.77 µM and 9.65 µM.
`CO[C@H]1/C=C/O[C@@]2(C)Oc3c(C)c(O)c4c(O)c(c(/C=N/N5CCN(C)CC5)c(O)c4c3C2=O)NC(=O)/C(C)=C\C=C\[C@H](C)[C@H](O)[C@@H](C)[C@@H](O)[C@@H](C)[C@H](OC(C)=O)[C@@H]1C` [RIFAMPIN]: the MIC90 in assay [4] was determined as 0.98 µM. Moreover, the IC50 in assay [5] is 0.91 µM.

A word on the inhibition: it is the drop in the measured response relative to a control, in per cent. By MIC90 is commonly meant an inhibitory concentration at the 90% level, which refers to growth in some studies and to a panel of isolates in others. As usually defined, the IC50 is the concentration needed to halve the response being measured.
